In ChEMBL document CHEMBL1921704, “Discovery of N-aryl-2-acylindole human glucagon receptor antagonists” (Bioorg Med Chem Lett, 2011):

Legend:
Glucagon receptor [1] = target: T1, Glucagon receptor (Homo sapiens, UniProt P47871); experiment: Displacement of [125I]-glucagon from human glucagon receptor expressed in CHO cells after 4 to 12 hrs by scintillation proximity assay; type: cell-based
Method in brief: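 Scintillation proximity assay on membranes from CHO cells expressing hGCGR, measuring inhibition of ¹²⁵I-labelled glucagon binding. IC50 reported as the average rounded to two significant figures, with standard error of the mean when more than one measurement was made.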

Glucagon receptor [2] = target: T1, Glucagon receptor; experiment: Antagonist activity at human glucagon receptor expressed in CHO cells assessed as inhibition of forskolin/glucagon-induced cAMP production preincubated for 30 mins before glucagon challenge measured after 30 mins using [125I]-cAMP by liquid scintillation counting; type: functional, cell-based
Method in brief: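 Glucagon-induced cAMP production measured in CHO cells transfected with hGCGR. IC50 reported as the average rounded to two significant figures, with SEM when measured more than once.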

[3] = Oral bioavailability in rat; type: ADME, organism-based; conditions: in vivo
Method in brief: (§1)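 Rat PK with dosing at 1 mg/kg IV and 2 mg/kg PO, vehicle DMSO/water/PEG400 15:35:55. Parameters were plasma clearance, Vd, t1/2, dose-normalised PO AUC and Cmax, and %F.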

[4] = Clearance in rat; type: ADME, organism-based; conditions: in vivo; method in brief: as §1
[5] = Volume of distribution in rat at 1 mg/kg, iv and 2 mg/kg, po; type: ADME, organism-based; conditions: in vivo; method in brief: as §1
[6] = Plasma clearance in rat at 1 mg/kg, iv and 2 mg/kg, po; type: ADME, organism-based; method in brief: as §1
[7] = Oral bioavailability in rat at 2 mg/kg; type: ADME, organism-based; conditions: in vivo; method in brief: as §1
Rattus norvegicus [8] = experiment: Dose normalised Cmax in rat at 1 mg/kg, iv and 2 mg/kg, po; type: ADME, organism-based; conditions: in vivo; method in brief: as §1
Rattus norvegicus [9] = experiment: Dose normalised AUC in rat at 2 mg/kg, po; type: ADME, organism-based; parameters: dose 2 mg/kg, route oral; conditions: in vivo; method in brief: as §1
[10] = Half life in rat at 1 mg/kg, iv and 2 mg/kg, po; type: ADME, organism-based; conditions: in vivo; method in brief: as §1

T1 sequence (P47871 whole entry): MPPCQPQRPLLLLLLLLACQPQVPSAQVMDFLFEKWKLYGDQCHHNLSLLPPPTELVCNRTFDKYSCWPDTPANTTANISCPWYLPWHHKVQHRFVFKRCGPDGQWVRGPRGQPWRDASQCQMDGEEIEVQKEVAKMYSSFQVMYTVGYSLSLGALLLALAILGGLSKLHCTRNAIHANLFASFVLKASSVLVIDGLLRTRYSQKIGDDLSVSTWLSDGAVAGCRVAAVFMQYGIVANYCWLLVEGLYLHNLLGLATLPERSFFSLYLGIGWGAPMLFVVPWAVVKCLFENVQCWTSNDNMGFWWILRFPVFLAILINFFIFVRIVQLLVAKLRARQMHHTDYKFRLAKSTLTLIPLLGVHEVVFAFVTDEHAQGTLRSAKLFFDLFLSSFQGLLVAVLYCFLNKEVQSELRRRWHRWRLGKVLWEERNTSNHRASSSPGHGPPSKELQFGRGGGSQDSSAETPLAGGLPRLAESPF

SMILES	IC50 (Glucagon receptor [1])	IC50 (Glucagon receptor [2])	other results
CCCC(Cc1ccc(C(=O)NCCC(=O)O)cc1)C(=O)c1cc2cc(Cl)ccc2n1-c1cc(Cl)cc(Cl)c1 (single isomer, unassigned)	110 nM	–	–
CCCC(Cc1ccc(C(=O)NCCC(=O)O)cc1)C(=O)c1cc2cc(Cl)ccc2n1-c1ccc2c(c1)OCCO2 (single isomer, unassigned)	28 nM	49 nM	–
CCCC(Cc1ccc(C(=O)NCCC(=O)O)cc1)C(=O)c1cc2cc(Cl)ccc2n1-c1ccc(Cl)c(C(F)(F)F)c1 (single isomer, unassigned)	12 nM	17 nM	Vd [5]: 0.84 L/kg; clearance [6]: 9.2 mL/min/kg; bioavailability [7]: 17%; Cmax/dose (Rattus norvegicus [8]): 150 nM; AUC/dose (Rattus norvegicus [9]): 0.52 µM·h; half-life [10]: 1.3 h
CCCC(Cc1ccc(C(=O)NCCC(=O)O)cc1)C(=O)c1cc2cc(Cl)ccc2n1-c1ccc(Cl)cc1 (single isomer, unassigned)	32 nM	100 nM	–
CCCC(Cc1ccc(C(=O)NCCC(=O)O)cc1)C(=O)c1cc2cc(Cl)ccc2n1-c1ccc2cc(OC)ccc2c1 (single isomer, unassigned)	34 nM	95 nM	–
CCCC(Cc1ccc(C(=O)NCCC(=O)O)cc1)C(=O)c1cc2cc(Cl)ccc2n1-c1ccc(C(C)(C)C)cc1 (single isomer, unassigned)	52 nM	52 nM	bioavailability [3]: 38%; clearance [4]: 4.7 mL/min/kg

Second part, led by results:

IC50 (Glucagon receptor [1])	IC50 (Glucagon receptor [2])	SMILES	other results
51 nM	–	O=C(Nc1nnn[nH]1)c1ccc(Cn2c(C(=O)c3ccc(OC(F)(F)F)cc3)cc3ccc(C(F)(F)F)cc32)cc1	bioavailability [3]: 40%; clearance [4]: 10 mL/min/kg
450 nM	–	CCC[C@H](Cc1ccc(C(=O)NCCC(=O)O)cc1)C(=O)c1cc2cc(Cl)ccc2n1-c1cccc(C(F)(F)F)n1	–
10 nM	20 nM	CCCCC[C@@H](Cc1ccc(C(=O)NCCC(=O)O)cc1)C(=O)c1cc2cc(F)ccc2n1-c1cccc(C(F)(F)F)c1	–
26 nM	35 nM	CCCCC[C@@H](Cc1ccc(C(=O)NCCC(=O)O)cc1)C(=O)c1cc2cc(OC)ccc2n1-c1cccc(C(F)(F)F)c1	–
24 nM	35 nM	CCCC(Cc1ccc(C(=O)NCCC(=O)O)cc1)C(=O)c1cc2cc(Cl)ccc2n1-c1cccc(OC(F)(F)F)c1 (single isomer, unassigned)	–
9.2 nM	34 nM	CCC[C@@H](Cc1ccc(C(=O)NCCC(=O)O)cc1)C(=O)c1cc2cc(Cl)ccc2n1-c1cccc(C(F)(F)F)n1	Vd [5]: 0.9 L/kg; clearance [6]: 24 mL/min/kg; bioavailability [7]: 9.1%; Cmax/dose (Rattus norvegicus [8]): 70 nM; AUC/dose (Rattus norvegicus [9]): 0.15 µM·h; half-life [10]: 1.1 h
28 nM	45 nM	CCCC(Cc1ccc(C(=O)NCCC(=O)O)cc1)C(=O)c1cc2cc(Cl)ccc2n1-c1ccc(OC(F)(F)F)cc1 (single isomer, unassigned)	–
